Measured values published in ChEMBL document CHEMBL1142625, “Antifungal substances against pathogenic fungi, talaroconvolutins, from talaromyces convolutus” (J Nat Prod, 2000).
Activity calls are given as the source filed them. No cut-off for these calls is given here.

Experiments:
Aspergillus niger [1] = assay: Antifungal activity against Aspergillus niger Van Tieghem H7160B assessed as diameter of inhibition zone upto 100 ug/disk after 48 to 72 hrs by paper disk assay; type: functional, organism-based
Procedure, shortened: (§1)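 Compound was absorbed onto 8 mm paper disks and the disks were placed on assay plates seeded with the test fungus. Plates contained Sabouraud's glucose broth agar and were incubated at 25 °C. After 48–72 h, the diameter of the inhibition zone was recorded in mm.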

Cryptococcus neoformans [2] = assay: Antifungal activity against Cryptococcus neoformans (Sanfelice) Vuillemin ATCC 90112 assessed as diameter of inhibition zone upto 100 ug/disk after 48 to 72 hrs by paper disk assay; type: functional, organism-based; procedure, shortened: as §1
Candida albicans [3] = assay: Antifungal activity against Candida albicans 7N assessed as diameter of inhibition zone upto 100 ug/disk after 48 to 72 hrs by paper disk assay; type: functional, organism-based; procedure, shortened: as §1
Aspergillus fumigatus [4] = assay: Antifungal activity against Aspergillus fumigatus Fresenius 167 assessed as diameter of inhibition zone upto 100 ug/disk after 48 to 72 hrs by paper disk assay; type: functional, organism-based; procedure, shortened: as §1
Aspergillus niger [5] = assay: Antifungal activity against Aspergillus niger Van Tieghem H7160B assessed as diameter of inhibition zone at 1 ug/disk after 48 to 72 hrs by paper disk assay; type: functional; procedure, shortened: as §1
Cryptococcus neoformans [6] = assay: Antifungal activity against Cryptococcus neoformans (Sanfelice) Vuillemin ATCC 90112 assessed as diameter of inhibition zone at 100 ug/disk after 48 to 72 hrs by paper disk assay; type: functional; procedure, shortened: as §1
Cryptococcus neoformans [7] = assay: Antifungal activity against Cryptococcus neoformans (Sanfelice) Vuillemin ATCC 90112 assessed as diameter of inhibition zone at 20 ug/disk after 48 to 72 hrs by paper disk assay; type: functional; procedure, shortened: as §1
Aspergillus fumigatus [8] = assay: Antifungal activity against Aspergillus fumigatus Fresenius 167 assessed as diameter of inhibition zone at 1 ug/disk after 48 to 72 hrs by paper disk assay; type: functional; settings: for zone of inhibition at 1 µg/disc: read-out: IZ; procedure, shortened: as §1
Cryptococcus neoformans [9] = assay: Antifungal activity against Cryptococcus neoformans (Sanfelice) Vuillemin ATCC 90112 assessed as diameter of inhibition zone at 5 ug/disk after 48 to 72 hrs by paper disk assay; type: functional; procedure, shortened: as §1
Cryptococcus neoformans [10] = assay: Antifungal activity against Cryptococcus neoformans (Sanfelice) Vuillemin ATCC 90112 assessed as diameter of inhibition zone at 1 ug/disk after 48 to 72 hrs by paper disk assay; type: functional; procedure, shortened: as §1
Aspergillus fumigatus [11] = assay: Antifungal activity against Aspergillus fumigatus Fresenius 167 assessed as diameter of inhibition zone at 100 ug/disk after 48 to 72 hrs by paper disk assay; type: functional; settings: for zone of inhibition at 100 µg/disc: Aspergillus fumigatus, read-out: IZ; procedure, shortened: as §1
Candida albicans [12] = assay: Antifungal activity against Candida albicans 7N assessed as diameter of inhibition zone at 100 ug/disk after 48 to 72 hrs by paper disk assay; type: functional; settings: for zone of inhibition at 100 µg/disc: Candida albicans, read-out: IZ; procedure, shortened: as §1
Aspergillus niger [13] = assay: Antifungal activity against Aspergillus niger Van Tieghem H7160B assessed as diameter of inhibition zone at 5 ug/disk after 48 to 72 hrs by paper disk assay; type: functional; settings: for zone of inhibition at 5 µg/disc: Aspergillus niger, Van Tieghem, read-out: IZ; procedure, shortened: as §1
Aspergillus fumigatus [14] = assay: Antifungal activity against Aspergillus fumigatus Fresenius 167 assessed as diameter of inhibition zone at 20 ug/disk after 48 to 72 hrs by paper disk assay; type: functional; settings: for zone of inhibition at 20 µg/disc: Aspergillus fumigatus, read-out: IZ; procedure, shortened: as §1
Candida albicans [15] = assay: Antifungal activity against Candida albicans 7N assessed as diameter of inhibition zone at 20 ug/disk after 48 to 72 hrs by paper disk assay; type: functional; settings: for zone of inhibition at 20 µg/disc: Candida albicans, read-out: IZ; procedure, shortened: as §1
Candida albicans [16] = assay: Antifungal activity against Candida albicans 7N assessed as diameter of inhibition zone at 5 ug/disk after 48 to 72 hrs by paper disk assay; type: functional; settings: for zone of inhibition at 5 µg/disc: Candida albicans, read-out: IZ; procedure, shortened: as §1
Aspergillus niger [17] = assay: Antifungal activity against Aspergillus niger Van Tieghem H7160B assessed as diameter of inhibition zone at 20 ug/disk after 48 to 72 hrs by paper disk assay; type: functional; settings: for zone of inhibition at 20 µg/disc: Aspergillus niger, Van Tieghem, read-out: IZ; procedure, shortened: as §1
Aspergillus niger [18] = assay: Antifungal activity against Aspergillus niger Van Tieghem H7160B assessed as diameter of inhibition zone at 100 ug/disk after 48 to 72 hrs by paper disk assay; type: functional; settings: for zone of inhibition at 100 µg/disc: Aspergillus niger, Van Tieghem, read-out: IZ; procedure, shortened: as §1
Candida albicans [19] = assay: Antifungal activity against Candida albicans 7N assessed as diameter of inhibition zone at 1 ug/disk after 48 to 72 hrs by paper disk assay; type: functional; settings: for zone of inhibition at 1 µg/disc: Candida albicans, read-out: IZ; procedure, shortened: as §1
Aspergillus fumigatus [20] = assay: Antifungal activity against Aspergillus fumigatus Fresenius 167 assessed as diameter of inhibition zone at 5 ug/disk after 48 to 72 hrs by paper disk assay; type: functional; settings: for zone of inhibition at 5 µg/disc: Aspergillus fumigatus, read-out: IZ; procedure, shortened: as §1

Question: What does the source list for CCC(C)/C=C(\C)[C@H]1C(C)=C[C@@]2(C)C[C@@H](C)CC[C@@H]2[C@H]1C(=O)C1C(=O)NC2(Cc3ccc(O)cc3)OC(C)(C)OC12 (some centres undefined)?
Answer: Activity (Aspergillus niger [1]): inactive; Activity (Cryptococcus neoformans [2]): inactive; Activity (Candida albicans [3]): inactive; Activity (Aspergillus fumigatus [4]): inactive

Question: Which Activity (Aspergillus niger [5]) does the source give for CCC(C)/C=C(\C)[C@H]1C(C)=C[C@@]2(C)C[C@@H](C)CC[C@@H]2[C@H]1C(=O)C1=CC(O)(Cc2ccc(O)cc2)NC1=O (stereo in doubt; 2) here?
Answer: inactive

Question: What about the Activity (Cryptococcus neoformans [6]) of the same compound?
Answer: inactive

Question: And the Activity (Cryptococcus neoformans [7])?
Answer: inactive

Question: What about the Activity (Aspergillus fumigatus [8]) of the same compound?
Answer: inactive

Question: What about the Activity (Cryptococcus neoformans [2]) of the same compound?
Answer: inactive

Question: And the Activity (Cryptococcus neoformans [9])?
Answer: inactive

Question: And the Activity (Cryptococcus neoformans [10])?
Answer: inactive

Question: With CCC(C)/C=C(\C)[C@H]1C(C)=C[C@@]2(C)C[C@@H](C)CC[C@@H]2[C@H]1C(=O)C1=CC(O)(Cc2ccc(O)cc2)NC1=O (stereo in doubt; 2) [TALAROCONVOLUTIN B] as the compound, how does the zone of inhibition at 100 µg/disc (Aspergillus fumigatus [11]) read?
Answer: 12 mm

Question: And the zone of inhibition at 100 µg/disc (Candida albicans [12])?
Answer: 15 mm

Question: What about the zone of inhibition at 5 µg/disc (Aspergillus niger [13]) of the same compound?
Answer: 9 mm

Question: And the zone of inhibition at 20 µg/disc (Aspergillus fumigatus [14])?
Answer: 11 mm

Question: What about the zone of inhibition at 20 µg/disc (Candida albicans [15]) of the same compound?
Answer: 14 mm

Question: What about the zone of inhibition at 5 µg/disc (Candida albicans [16]) of the same compound?
Answer: 13 mm

Question: What about the zone of inhibition at 20 µg/disc (Aspergillus niger [17]) of the same compound?
Answer: 10 mm

Question: What about the zone of inhibition at 100 µg/disc (Aspergillus niger [18]) of the same compound?
Answer: 11 mm

Question: What about the zone of inhibition at 1 µg/disc (Candida albicans [19]) of the same compound?
Answer: 11 mm

Question: And the zone of inhibition at 5 µg/disc (Aspergillus fumigatus [20])?
Answer: 10 mm

Question: C[C@@H]1[C@H](O)[C@@H](C)/C=C/C=C/C=C/C=C/C=C/C=C/C=C/[C@H](O[C@@H]2O[C@H](C)[C@@H](O)[C@H](N)[C@@H]2O)C[C@@H]2O[C@](O)(C[C@@H](O)C[C@@H](O)[C@H](O)CC[C@@H](O)C[C@@H](O)CC(=O)O[C@H]1C)C[C@H](O)[C@H]2C(=O)O [AMPHOTERICIN B] was tested. Which zone of inhibition at 100 µg/disc (Aspergillus fumigatus [11]) did it give?
Answer: 17 mm

Question: What about the zone of inhibition at 1 µg/disc (Aspergillus niger [5]; Aspergillus niger, Van Tieghem, read-out: IZ) of the same compound?
Answer: 16 mm

Question: And the zone of inhibition at 100 µg/disc (Cryptococcus neoformans [6]; read-out: IZ)?
Answer: 19 mm

Question: And the zone of inhibition at 100 µg/disc (Candida albicans [12])?
Answer: 20 mm

Question: And the zone of inhibition at 5 µg/disc (Aspergillus niger [13])?
Answer: 20 mm

Question: And the zone of inhibition at 20 µg/disc (Cryptococcus neoformans [7]; read-out: IZ)?
Answer: 16 mm

Question: What about the zone of inhibition at 20 µg/disc (Aspergillus fumigatus [14]) of the same compound?
Answer: 14 mm

Question: What about the zone of inhibition at 1 µg/disc (Aspergillus fumigatus [8]) of the same compound?
Answer: 10 mm

Question: What about the zone of inhibition at 5 µg/disc (Cryptococcus neoformans [9]; read-out: IZ) of the same compound?
Answer: 13 mm

Question: And the zone of inhibition at 20 µg/disc (Candida albicans [15])?
Answer: 20 mm

Question: What about the zone of inhibition at 5 µg/disc (Candida albicans [16]) of the same compound?
Answer: 18 mm

Question: And the zone of inhibition at 20 µg/disc (Aspergillus niger [17])?
Answer: 24 mm

Question: And the zone of inhibition at 1 µg/disc (Cryptococcus neoformans [10]; read-out: IZ)?
Answer: 11 mm

Question: And the zone of inhibition at 100 µg/disc (Aspergillus niger [18])?
Answer: 25 mm

Question: What about the zone of inhibition at 1 µg/disc (Candida albicans [19]) of the same compound?
Answer: 15 mm

Question: What about the zone of inhibition at 5 µg/disc (Aspergillus fumigatus [20]) of the same compound?
Answer: 12 mm

Question: CCOC1C(C(=O)[C@H]2[C@@H](/C(C)=C/C(C)CC)C(C)=C[C@@]3(C)C[C@@H](C)CC[C@H]23)C(=O)NC1(O)Cc1ccc(O)cc1 (some centres undefined) [TALAROCONVOLUTIN C] was tested. Which zone of inhibition at 100 µg/disc (Aspergillus fumigatus [11]) did it give?
Answer: 11 mm

Question: What about the “inhibition zone (IZ)” value (Aspergillus niger [5]) of the same compound?
Answer: inactive

Question: What about the Activity (Cryptococcus neoformans [6]) of the same compound?
Answer: inactive

Question: What about the zone of inhibition at 100 µg/disc (Candida albicans [12]) of the same compound?
Answer: 11 mm

Question: And the Activity (Aspergillus niger [13])?
Answer: inactive

Question: What about the Activity (Cryptococcus neoformans [7]) of the same compound?
Answer: inactive

Question: What about the zone of inhibition at 20 µg/disc (Aspergillus fumigatus [14]) of the same compound?
Answer: 11 mm

Question: What about the Activity (Aspergillus fumigatus [8]) of the same compound?
Answer: inactive

Question: What about the Activity (Cryptococcus neoformans [2]) of the same compound?
Answer: inactive

Question: And the Activity (Cryptococcus neoformans [9])?
Answer: inactive

Question: What about the zone of inhibition at 20 µg/disc (Candida albicans [15]) of the same compound?
Answer: 10 mm

Question: What about the Activity (Candida albicans [16]) of the same compound?
Answer: inactive

Question: And the zone of inhibition at 20 µg/disc (Aspergillus niger [17])?
Answer: 10 mm

Question: What about the Activity (Cryptococcus neoformans [10]) of the same compound?
Answer: inactive

Question: What about the zone of inhibition at 100 µg/disc (Aspergillus niger [18]) of the same compound?
Answer: 11 mm

Question: What about the Activity (Candida albicans [19]) of the same compound?
Answer: inactive

Question: And the Activity (Aspergillus fumigatus [20])?
Answer: inactive

Question: Which results are given for CCC(C)/C=C(\C)[C@H]1C(C)=C[C@@]2(C)C[C@@H](C)CC[C@@H]2[C@H]1C(=O)C1=CC(O)(Cc2ccc(O)cc2)NC1=O (stereo in doubt; 5)?
Answer: Activity (Cryptococcus neoformans [6]): inactive; Activity (Cryptococcus neoformans [7]): inactive; Activity (Cryptococcus neoformans [9]): inactive; Activity (Cryptococcus neoformans [10]): inactive

Question: Which results are given for CCC(C)/C=C(\C)[C@H]1C(C)=C[C@@]2(C)C[C@@H](C)CC[C@@H]2[C@H]1C(=O)C1=CC(O)(Cc2ccc(O)cc2)NC1=O (stereo in doubt; 5) [TALAROCONVOLUTIN B]?
Answer: inhibition zone (IZ) (Aspergillus fumigatus [11]): 17 mm; Activity (Aspergillus niger [5]): 11 mm; inhibition zone (IZ) (Candida albicans [12]): 20 mm; inhibition zone (IZ) (Aspergillus niger [13]): 13 mm; inhibition zone (IZ) (Aspergillus fumigatus [14]): 15 mm; zone of inhibition at 1 µg/disc (Aspergillus fumigatus [8]): 11 mm; inhibition zone (IZ) (Candida albicans [15]): 18 mm; inhibition zone (IZ) (Candida albicans [16]): 17 mm; inhibition zone (IZ) (Aspergillus niger [17]): 15 mm; inhibition zone (IZ) (Aspergillus niger [18]): 16 mm; inhibition zone (IZ) (Candida albicans [19]): 15 mm; inhibition zone (IZ) (Aspergillus fumigatus [20]): 14 mm

Question: CCC(C)/C=C(\C)[C@H]1C(C)=C[C@@]2(C)C[C@@H](C)CC[C@@H]2[C@H]1C(=O)C1=C/C(=C/c2ccc(O)cc2)NC1=O (some centres undefined) was tested. Which Activity (Aspergillus niger [1]) did it give?
Answer: inactive

Question: And the Activity (Cryptococcus neoformans [2])?
Answer: inactive

Question: What about the Activity (Candida albicans [3]) of the same compound?
Answer: inactive

Question: What about the Activity (Aspergillus fumigatus [4]) of the same compound?
Answer: inactive
